Data taken from ChEMBL document CHEMBL2040832, “Design and synthesis of new (E)-cinnamic N-acylhydrazones as potent antitrypanosomal agents” (Eur J Med Chem, 2012).

How the values were obtained:
Trypanosoma cruzi [1] = assay: Antitrypanosomal activity against Trypanosoma cruzi Tulahuen C2C4 intracellular amastigotes infected in rat L6 cells after 4 days by photometry; type: functional, organism-based; conditions: Tulahuen C2C4, L6, 96 h
How it was run: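 L6 rat myoblasts seeded at 2000 cells/well in RPMI 1640 with 10% FBS and 2 mM L-glutamine; after 24 h infected with 5000 T. cruzi Tulahuen C2C4 LacZ trypomastigotes. At 48 h medium replaced with seven 3-fold serial drug dilutions spanning 0.123 to 90 µg/mL.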

Trypanosoma cruzi [2] = assay: Antitrypanosomal activity against bloodstream form of Trypanosoma cruzi Y trypomastigotes infected in Swiss mouse; type: functional, organism-based
[3] = Selectivity index, ratio of IC50 for mouse J774 cells to IC50 for bloodstream form of Trypanosoma cruzi trypomastigote; type: toxicity, cell-based; conditions: read-out: Ratio IC50
J774 = assay: Cytotoxicity against mouse J774 cells after 18 hrs by MTT assay; type: cell-based; conditions: J774, 18 h
How it was run: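 J774 macrophages plated at 2.5 × 10⁶ cells/mL for 1 h (5% CO₂, 37 °C), non-adherent cells washed off with RPMI 1640. Adherent cells exposed to compounds (0.1–[…]), medium alone or 3% Tween 20 in triplicate for 18 h; MTT added for 4 h, formazan dissolved in DMSO, absorbance at 540 nm; LC₅₀ reported.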

Cruzipain [4] = biological target: T1, Cruzipain (Trypanosoma cruzi, UniProt P25779); assay: Inhibition of Trypanosoma cruzi C-terminally truncated cruzain expressed in Escherichia coli using Z-Phe-Arg-AMC as substrate incubated for 5 mins prior to substrate addition by spectrofluorometry
T1 sequence (P25779 whole entry, the tested form may be a part): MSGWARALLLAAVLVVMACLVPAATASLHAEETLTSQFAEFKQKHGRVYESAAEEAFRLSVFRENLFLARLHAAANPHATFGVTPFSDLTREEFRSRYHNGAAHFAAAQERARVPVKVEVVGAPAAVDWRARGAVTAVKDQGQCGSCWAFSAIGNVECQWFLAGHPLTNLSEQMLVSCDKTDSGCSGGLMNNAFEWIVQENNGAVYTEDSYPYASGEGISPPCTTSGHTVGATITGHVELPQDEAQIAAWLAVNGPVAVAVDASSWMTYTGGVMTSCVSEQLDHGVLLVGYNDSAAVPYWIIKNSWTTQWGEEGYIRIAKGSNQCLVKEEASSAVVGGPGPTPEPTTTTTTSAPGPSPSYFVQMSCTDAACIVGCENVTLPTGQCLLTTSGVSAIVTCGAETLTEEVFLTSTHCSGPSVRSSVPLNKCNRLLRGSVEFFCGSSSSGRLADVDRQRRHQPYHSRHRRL
How it was run: (§1)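 Purified C-terminally truncated cruzain from E. coli (M15 or DH5a), 0.64 nM, in 50 mM sodium phosphate, 100 mM NaCl, 5 mM EDTA, 5 mM DTT, pH 6.5, preincubated with inhibitor 5 min at room temperature before Z-Phe-Arg-AMC. AMC release followed by fluorescence (ex 355, em 460 nm). IC₅₀ by nonlinear regression from ≥7 concentrations giving 20–85% inhibition, relative to uninhibited activity.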

Cruzipain [5] = biological target: T1, Cruzipain; assay: Inhibition of Trypanosoma cruzi cruzain; how it was run: as §1

`O=C(/C=C/c1ccccc1)N/N=C/c1ccccc1` showed an IC50 (Trypanosoma cruzi [1]) greater than 100 µM and an IC50 (Trypanosoma cruzi [2]) greater than 1100 µM.

With `O=C(/C=C/c1ccccc1)N/N=C/c1ccc(F)cc1` the IC50 (Trypanosoma cruzi [1]) was greater than 100 µM and the IC50 (Trypanosoma cruzi [2]) was greater than 1100 µM.

`O=C(/C=C/c1ccccc1)N/N=C/c1ccc(Cl)cc1` gave an IC50 (Trypanosoma cruzi [1]) greater than 100 µM and an IC50 (Trypanosoma cruzi [2]) greater than 1100 µM.

Work on `O=C(/C=C/c1ccccc1)N/N=C/c1ccc(Br)cc1` yielded an IC50 (Trypanosoma cruzi [2]) greater than 1100 µM.

`O=C(/C=C/c1ccccc1)N/N=C/c1ccc([N+](=O)[O-])cc1` gave an IC50 (Trypanosoma cruzi [1]) of 81 µM and an IC50 (Trypanosoma cruzi [2]) greater than 1100 µM.

`COc1ccc(/C=N/NC(=O)/C=C/c2ccccc2)cc1` showed an IC50 (Trypanosoma cruzi [1]) greater than 100 µM and an IC50 (Trypanosoma cruzi [2]) greater than 1100 µM.

`O=C(/C=C/c1ccccc1)N/N=C/c1ccc(O)cc1` gave an IC50 (Trypanosoma cruzi [1]) greater than 100 µM and an IC50 (Trypanosoma cruzi [2]) greater than 1100 µM.

With `O=C(/C=C/c1ccccc1)N/N=C/c1ccccc1O` the selectivity ratio [3] was 71, the IC50 (Trypanosoma cruzi [1]) was 6.6 µM and the IC50 (Trypanosoma cruzi [2]) was 5.9 µM. For the same compound, the IC50 (J774) was 420 µM and the IC50 (Cruzipain [4]) was 52.2 µM.

Work on `O=C(/C=C/c1ccccc1)N/N=C/c1ccc(O)c(O)c1` yielded an IC50 (Trypanosoma cruzi [1]) greater than 100 µM and an IC50 (Trypanosoma cruzi [2]) of 107 µM.

`O=C(/C=C/c1ccccc1)N/N=C/c1ccc2c(c1)OCO2` showed an IC50 (Trypanosoma cruzi [1]) of 61 µM and an IC50 (Trypanosoma cruzi [2]) greater than 1100 µM.

`COc1ccc(/C=N/NC(=O)/C=C/c2ccccc2)cc1OC` gave an IC50 (Trypanosoma cruzi [1]) greater than 100 µM and an IC50 (Trypanosoma cruzi [2]) greater than 1100 µM.

In the case of `COc1ccc(/C=N/NC(=O)/C=C/c2ccccc2)cc1O`, the IC50 (Trypanosoma cruzi [1]) is reported as greater than 100 µM and the IC50 (Trypanosoma cruzi [2]) is reported as greater than 1100 µM.

In the case of `COc1cc(/C=N/NC(=O)/C=C/c2ccccc2)ccc1O`, the IC50 (Trypanosoma cruzi [1]) is reported as 73 µM and the IC50 (Trypanosoma cruzi [2]) is reported as 127 µM.

`COc1cc(/C=N/NC(=O)/C=C/c2ccccc2)cc(OC)c1OC` gave an IC50 (Trypanosoma cruzi [1]) of 70 µM and an IC50 (Trypanosoma cruzi [2]) of 71 µM.

Work on `COc1cc(/C=N/NC(=O)/C=C/c2ccccc2)cc([N+](=O)[O-])c1O` yielded an IC50 (Trypanosoma cruzi [1]) of 40 µM and an IC50 (Trypanosoma cruzi [2]) greater than 1100 µM.

With `O=C(/C=C/c1ccc2c(c1)OCO2)N/N=C/c1ccccc1O` the selectivity ratio [3] was 50, the IC50 (Trypanosoma cruzi [2]) was 5.6 µM and the IC50 (J774) was 281 µM. For the same compound, the IC50 (Cruzipain [4]) was 74.8 µM.

For `COc1cc(/C=N/NC(=O)/C=C/c2ccc3c(c2)OCO3)cc([N+](=O)[O-])c1O`, the IC50 (Trypanosoma cruzi [2]) was greater than 1100 µM.

`COc1cc(/C=C/C(=O)N/N=C/c2ccccc2O)cc(OC)c1OC` gave an IC50 (Trypanosoma cruzi [2]) of 78.8 µM.

For `COc1cc(/C=N/NC(=O)/C=C/c2cc(OC)c(OC)c(OC)c2)cc([N+](=O)[O-])c1O`, the selectivity ratio [3] was 134, the IC50 (Trypanosoma cruzi [2]) was 18 µM and the IC50 (J774) was 2410 µM. It also gave an IC50 (Cruzipain [4]) of 45.9 µM.

In the case of `COc1cc(/C=C/C(=O)N/N=C/c2ccccc2O)cc([N+](=O)[O-])c1OC`, the selectivity ratio [3] is reported as 32, the IC50 (Trypanosoma cruzi [2]) is reported as 17 µM and the IC50 (J774) is reported as 550 µM. It also gave an IC50 (Cruzipain [4]) of 83.9 µM.

Work on `COc1cc(/C=N/NC(=O)/C=C/c2cc(OC)c(OC)c([N+](=O)[O-])c2)cc([N+](=O)[O-])c1O` yielded a selectivity ratio [3] of 116, an IC50 (Trypanosoma cruzi [2]) of 16 µM and an IC50 (J774) of 1860 µM. For the same compound, the IC50 (Cruzipain [4]) was 44.7 µM.

In the case of `COc1ccc(/C=C/C(=O)N/N=C/c2ccccc2O)cc1OC`, the IC50 (Trypanosoma cruzi [2]) is reported as 65 µM.

`COc1ccc(/C=C/C(=O)N/N=C/c2cc(OC)c(O)c([N+](=O)[O-])c2)cc1OC` gave an IC50 (Trypanosoma cruzi [2]) greater than 1100 µM.

`COc1cc(/C=C/C(=O)N/N=C/c2ccccc2)cc([N+](=O)[O-])c1O` showed an IC50 (Trypanosoma cruzi [2]) of 79 µM.

Work on `O=C(CCc1ccccc1)N/N=C/c1ccccc1O` yielded a selectivity ratio [3] of 90, an IC50 (Trypanosoma cruzi [2]) of 18 µM and an IC50 (J774) of 1630 µM. For the same compound, the IC50 (Cruzipain [4]) was greater than 100 µM.

Compound `COc1cc(/C=N/NC(=O)CCc2ccccc2)cc([N+](=O)[O-])c1O` has an IC50 (Trypanosoma cruzi [2]) greater than 1100 µM.

With `O=C(N/N=C/c1ccccc1O)c1ccc2ccccc2c1` the IC50 (Trypanosoma cruzi [2]) was 93 µM.

For `COc1cc(/C=N/NC(=O)c2ccc3ccccc3c2)cc([N+](=O)[O-])c1O`, the IC50 (Trypanosoma cruzi [2]) was 93 µM.

Work on `COc1ccc2cc(O)c(C(=O)N/N=C/c3c(O)ccc4ccccc34)cc2c1` yielded an IC50 (Cruzipain [5]) of 0.6 µM.

With `O=C(/C=C/c1ccc2c(c1)OCO2)c1ccc(Br)cc1` the IC50 (Cruzipain [5]) was 20 µM.

Work on `O=C(Cn1ccnc1[N+](=O)[O-])NCc1ccccc1` [BENZNIDAZOLE] yielded a selectivity ratio [3] of 356, an IC50 (Trypanosoma cruzi [1]) of 0.122 µM and an IC50 (Trypanosoma cruzi [2]) of 10.8 µM. It also gave an IC50 (J774) of 3840 µM.
